According to ChEMBL document CHEMBL1151862, “Quaternary ammonium N,N-dichloroamines as topical, antimicrobial agents” (Bioorg Med Chem Lett, 2009):
In brackets after ≈: the same amount, converted by molar mass.

What was measured:
[1] = Stability in phosphate buffer assessed as half life at pH 7; format: physicochemical
Summary of the method: (§1)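 Aqueous half-life is reported in days. Media were saline at pH 4, phosphate at pH 7, and, for some analogs, 0.6% borate buffer at pH 7. Biological testing was limited to analogs with aqueous stability above 24 h at 40 °C.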

[2] = Stability in saline solution assessed as half life at pH 4; format: physicochemical; summary of the method: as §1
Staphylococcus aureus = assay: Antibacterial activity against Staphylococcus aureus ATCC 29213 after 1 hr by CLSI M26-A based method at room temperature; format: functional; conditions: ATCC 29213, 1 h
Summary of the method: (§2)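 Minimum bactericidal (bacteria) or fungicidal (C. albicans) concentration was determined by a modified CLSI M26-A method. Isotonic saline at pH 4 replaced Mueller–Hinton broth because chlorine reacts with broth components. Exposure was shortened from 16–20 h at 35 °C to 1 h at room temperature.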

Candida albicans = assay: Antifungal activity against Candida albicans ATCC 10231 after 1 hr by CLSI M26-A based method at room temperature; format: functional; conditions: ATCC 10231, 1 h; summary of the method: as §2
Escherichia coli = assay: Antibacterial activity against Escherichia coli ATCC 25922 after 1 hr by CLSI M26-A based method at room temperature; format: functional; conditions: ATCC 25922, 1 h; summary of the method: as §2
[3] = Stability in water assessed as half life at pH 4 at 40 degC; format: physicochemical
[4] = Stability in 0.6% borate buffer assessed as half life at pH 7; format: physicochemical; summary of the method: as §1

half-life [1] [days]	half-life [2] [days]	half-life [3] [days]	half-life [4] [days]	SMILES	MBC (Staphylococcus aureus) [µg/mL]	MFC (Candida albicans) [µg/mL]	MBC (Escherichia coli) [µg/mL]
50	46			Cc1nc(CC(C)(C)N(Cl)Cl)n(CCS(=O)(=O)O)n1	4 (≈ 12.1 µM)	64 (≈ 193 µM)	4 (≈ 12.1 µM)
23	21			CC(C)(Cc1ncnn1CCS(=O)(=O)O)N(Cl)Cl	4 (≈ 12.6 µM)	64 (≈ 202 µM)	2 (≈ 6.31 µM)
19	> 180			CC(C)(C[N+](C)(C)CCS(=O)(=O)O)N(Cl)Cl.[Cl-]	64	128	16
< 1	< 1			CC(C)(C[N+]1(C)CCOCC1)N(Cl)Cl.[Cl-]			
100	> 122			CC(C)(C[N+]1(C)CCCCC1)N(Cl)Cl.[Cl-]	16	64	8
		0.104		CC(C)(COCCCS(=O)(=O)O)N(Cl)Cl			
	33		36	CC(C)(CC(=O)NCCS(=O)(=O)O)N(Cl)Cl	8 (≈ 27.3 µM)	64 (≈ 218 µM)	2 (≈ 6.82 µM)
		> 95		CC(C)(CC(=O)OCCS(=O)(=O)O)N(Cl)Cl			
> 396	> 325			CC(C)(C[N+](C)(C)C)N(Cl)Cl.[Cl-]	16	128	8
	> 60		20	C[n+]1ccc(CCC(C)(C)N(Cl)Cl)cc1.[Cl-]	8	1020	2
7	> 72			CC(C)(CC(=O)OCC[N+]1(C)CCCCC1)N(Cl)Cl.[Cl-]	4		2
		0.5		CC(C)(CNC(=O)CCS(=O)(=O)O)N(Cl)Cl			
5	10			CC(C)(c1cn(CCS(=O)(=O)O)nn1)N(Cl)Cl	8 (≈ 26.4 µM)	32 (≈ 106 µM)	4 (≈ 13.2 µM)
1	1			CN(CCS(=O)(=O)O)C(=O)CC(C)(C)N(Cl)Cl	2 (≈ 6.51 µM)	32 (≈ 104 µM)	1 (≈ 3.26 µM)
> 300	> 730			CC(C)(CS(=O)(=O)[O-])N(Cl)Cl.[Na+]	2	32	2
1	> 67			C[S+](C)CC(C)(C)N(Cl)Cl.[Cl-]	8	128	4
6	4			CN(CC[N+](C)(C)C)C(=O)CC(C)(C)N(Cl)Cl.[Cl-]	16	32	2
	37		6	CC(=O)N1CC[N+](C)(CC(C)(C)N(Cl)Cl)CC1.[Cl-]	64	> 1020	16

SMILES	half-life [1] [days]	half-life [2] [days]	half-life [3] [days]	half-life [4] [days]	MBC (Staphylococcus aureus) [µg/mL]	MFC (Candida albicans) [µg/mL]	MBC (Escherichia coli) [µg/mL]
Cc1nn(C)c(CC(C)(C)N(Cl)Cl)[n+]1C.[Cl-]	4	61			8	32	4
CC(C)(Cc1nc(CS(=O)(=O)O)no1)N(Cl)Cl	17	106			2 (≈ 6.58 µM)	16 (≈ 52.6 µM)	4 (≈ 13.2 µM)
Cn1nc[n+](C)c1CC(C)(C)N(Cl)Cl.[Cl-]	5	67			4	16	2
